Test results from paper PMC8227600 (ACS Central Science, 2021).
pEC50, pIC50, pKd: −log10 of the molar value. Where a name gives a salt, the structure may show the parent alone.

What was measured:
HT22 cells [1] = assay: Erastin-induced ferroptosis in HT22 cells; assay type: cell-based, mouse
Method in brief: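 HT22 cells were cotreated with Erastin and test compound, and cell viability was measured. A value was reported as not determined where viability was below 50% at 1.0 μM compound with Erastin.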

[2] = molecular target: T1, NCOA4^383–522–FTH1 interaction (Homo sapiens, UniProt Q13772); assay: ELISA for NCOA4^383–522–FTH1 protein-protein interaction; assay type: binding
T1 sequence (Q13772 383-522): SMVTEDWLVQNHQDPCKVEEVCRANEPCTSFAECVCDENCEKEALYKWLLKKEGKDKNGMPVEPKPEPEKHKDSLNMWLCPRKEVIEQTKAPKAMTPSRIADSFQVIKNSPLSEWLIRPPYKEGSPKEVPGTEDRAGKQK
Method in brief: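 Test compound at the indicated concentrations was preincubated with recombinant NCOA4 383–522. Binding of NCOA4 383–522 to FTH1 was then monitored by ELISA to build a dose–response curve. Values are mean ± SEM of three independent experiments.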

ferritin = assay: Ferritin protein level; assay type: cell-based, mouse; settings: 6 h
HT22 cells [3] = assay: Lipid ROS; assay type: cell-based, mouse; settings: 3 h; for lipid ROS, oxidized BODIPY-C11 fluorescence intensity: 1 μM RSL3, 0.5 μM compound
Method in brief: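 HT22 cells were exposed to 1 μM RSL3 with or without 0.5 μM test compound or 0.5 μM Fer-1 for 3 h. Lipid ROS was detected with BODIPY-C11 (oxidized form, green) by confocal microscopy (Hoechst 33342 nuclei) and by flow cytometry. Cytosolic ROS was measured by flow cytometry with carboxy-H2DCFDA.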

NCOA4^383–522 [4] = molecular target: T2, NCOA4^383–522 (Homo sapiens, UniProt Q13772); assay: Surface plasmon resonance binding to NCOA4^383–522
T2 sequence (Q13772 383-522): T1 sequence (Q13772 383-522)

NCOA4^383–522 [5] = molecular target: T2, NCOA4^383–522; assay: Pull-down of recombinant NCOA4^383–522; assay type: binding; settings: protein preincubated with 9a 1 h
Method in brief: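 Recombinant NCOA4 383–522 or FTH1 protein was pretreated with test compound or DMSO for 1 h. It was then incubated for 1 h with increasing concentrations of a biotinylated probe precoupled to streptavidin magnetic beads. Bead-bound protein was detected by silver staining and Western blotting.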

HT22 cells [6] = assay: Intracellular GSH level and GPX4 expression in HT22 cells; assay type: cell-based, mouse; settings: 12 h
HT22 cells [7] = assay: Ferroptosis induced by cysteine depletion, BSO or ML210 in HT22 cells; assay type: cell-based, mouse; settings: for cell death from cysteine depletion: cystine-free media 24 h, 0.5 μM 9a, 0.5 μM Fer-1 or 20 μM DFO
HT-1080 cells [8] = assay: Ferroptosis induced by Erastin, RSL3, ML210 or GPX4 knockdown in HT-1080 cells; assay type: cell-based, human
Method in brief: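 HT-1080 cells were transfected for 12 h with scrambled siRNA (si-NC) or GPX4-targeting siRNA. Cells were then treated for 36 h with or without 0.5 μM test compound, 0.5 μM Fer-1 or 20 μM DFO. Viability was read by CCK-8. Values are mean ± SEM of three independent experiments.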

NCOA4–FTH1 interaction = molecular target: T3, NCOA4–FTH1 interaction (Homo sapiens, UniProt Q13772); assay: Coimmunoprecipitation of NCOA4 and FTH1 in cells; assay type: cell-based
T3 sequence (Q13772 1-614): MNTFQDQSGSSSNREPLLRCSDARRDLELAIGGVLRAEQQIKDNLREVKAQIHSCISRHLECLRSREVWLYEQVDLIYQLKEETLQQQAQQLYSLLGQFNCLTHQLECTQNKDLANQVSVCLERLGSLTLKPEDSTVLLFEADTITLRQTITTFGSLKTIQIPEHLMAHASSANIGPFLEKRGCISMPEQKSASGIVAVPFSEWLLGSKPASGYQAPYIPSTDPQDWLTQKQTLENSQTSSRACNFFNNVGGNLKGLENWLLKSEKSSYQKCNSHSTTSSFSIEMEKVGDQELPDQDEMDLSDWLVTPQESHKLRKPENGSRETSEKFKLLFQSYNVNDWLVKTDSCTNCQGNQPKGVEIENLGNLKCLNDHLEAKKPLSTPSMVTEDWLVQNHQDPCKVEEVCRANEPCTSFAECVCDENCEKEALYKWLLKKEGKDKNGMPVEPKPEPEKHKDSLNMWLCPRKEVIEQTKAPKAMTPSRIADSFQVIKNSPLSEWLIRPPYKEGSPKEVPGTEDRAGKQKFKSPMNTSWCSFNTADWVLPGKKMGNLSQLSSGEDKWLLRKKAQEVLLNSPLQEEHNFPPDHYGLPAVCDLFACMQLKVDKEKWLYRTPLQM

HT22 cells [9] = assay: Non-ferroptotic cell death; assay type: cell-based, mouse
PTGS2 mRNA = PTGS2 mRNA expression; assay type: cell-based, mouse; settings: 12 h
HT22 cells [10] = assay: Intracellular Fe^2+; assay type: cell-based, mouse; settings: 6 h; for fluorescence intensity of FerroOrange (free Fe^2+): 0.5 μM 9a or 50 μM DFO
Method in brief: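 Live HT22 cells were given 0.5 μM test compound or 50 μM DFO for 6 h, then imaged by confocal microscopy with the Fe2+ probe FerroOrange; nuclei were stained with Hoechst 33342. Lysosomal Fe2+ was scored as FerroOrange signal colocalised with LysoTracker Green per cell, about 100 cells per condition. Three independent experiments, mean ± SEM.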

NCOA4 = molecular target: T4, NCOA4 (Homo sapiens, UniProt Q13772); assay: Biotin–streptavidin pull-down from HEK-293T lysates; assay type: binding; settings: lysate preincubated with 9a (20 μM) 6 h at 4 °C
T4 sequence (Q13772 1-614): T3 sequence (Q13772 1-614)
Method in brief: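 HEK-293T lysates expressing FTH1-Myc-His and NCOA4-Flag were pretreated with test compound or DMSO for 6 h at 4 °C. They were then incubated overnight at 4 °C with increasing concentrations of a biotinylated probe precoupled to streptavidin magnetic beads. Precipitates were pulled down with the beads and immunoblotted with anti-tag antibodies. Biotin-PEG3-N3 served as the negative-control probe.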

HT22 cells [11] = assay: LC3-II level; assay type: cell-based, mouse; settings: 6 h, Western blotting
HT-1080 cells [12] = assay: Lipid ROS in HT-1080 cells after GPX4 knockdown; assay type: cell-based, human; settings: 0.5 μM 9a, 36 h
[13] = test system: MCAO model of ischemic stroke; assay type: in vivo, rat; settings: for infarct volume (TTC staining): rat, in vivo
HT22 cells [14] = assay: RSL3-induced ferroptosis in HT22 cells; assay type: cell-based; settings: Mus musculus, HT-22, 24 h, read-out: EC50, inhibition of RSL3-induced death

SMILES: CN1CCN(c2ccc3nc(-c4cccc(N5CCc6ccccc6C5)c4)[nH]c3c2)CC1 [4a]
- pEC50 (HT22 cells [1]; Mus musculus, HT-22, 24 h): 6.30

SMILES: CC1CCN(c2ccc3nc(-c4cccc(N5CCc6ccccc6C5)c4)[nH]c3c2)CC1 [4b]
- pEC50 (HT22 cells [1]; Mus musculus, HT-22, 24 h): 6.19

SMILES: c1cc(-c2nc3ccc(N4CCCCC4)cc3[nH]2)cc(N2CCc3ccccc3C2)c1 [4c]
- pEC50 (HT22 cells [1]; Mus musculus, HT-22, 24 h): 5.92

SMILES: CN1CCN(c2ccc3nc(-c4cccc(N5CCc6cc(F)ccc6C5)c4)[nH]c3c2)CC1 [9a]
- pIC50 [2]: 5.49
- mRNA expressions of FTH1 and FTL (ferritin; 0.5 μM 9a, qPCR): did not change
- protein level of ferritin (ferritin; Western blotting): increased in a dose-dependent manner
- lipid ROS, oxidized BODIPY-C11 fluorescence intensity (HT22 cells [3]): remarkably decreased
- RSL3-induced cytosolic ROS accumulation (HT22 cells [3]; carboxy-H2DCFDA, flow cytometry): suppressed by 9a in a dose-dependent manner
- pKd (NCOA4^383–522 [4]): 5.13
- competition of Biotin-14d binding to NCOA4^383–522 (NCOA4^383–522 [5]): blocked
- intracellular GSH level (HT22 cells [6]): did not change
- GPX4 expression (HT22 cells [6]; immunoblot): did not change
- BSO-induced ferroptosis (HT22 cells [7]; 100 μM BSO, 12 h): dose-dependently prevented cell death
- ML210-induced ferroptosis (HT22 cells [7]; ML210 10 μM, 24 h): ferroptosis inhibitory behavior similar to those of Fer-1 and DFO
- cell death from cysteine depletion (HT22 cells [7]): significantly reduced the level of cell death
- ferroptosis induced by Erastin, RSL3, or ML210 (HT-1080 cells [8]; inducers 1 μM, 24 h): inhibited ferroptosis
- ferroptosis induced by knockdown of GPX4 (HT-1080 cells [8]; si-GPX4 12 h, then 0.5 μM 9a 36 h): significantly suppressed ferroptosis
- NCOA4–FTH1 interaction, co-IP of FTH1-Myc-His and NCOA4-Flag (NCOA4–FTH1 interaction; HEK-293T cells, 16 h treatment): substantially impaired
- endogenous NCOA4–FTH1 interaction, co-IP (NCOA4–FTH1 interaction; HT-1080 cells, 6 h): inhibited the endogenous NCOA4 interaction with FTH1
- staurosporine (STS)-induced apoptosis (HT22 cells [9]; 0.5 μM STS, 24 h): cannot inhibit
- hydrogen peroxide (H2O2)-induced necrosis (HT22 cells [9]; 2 mM H2O2, 12 h): cannot inhibit
- TNF-α/SM-164/zVAD-fmk-induced necroptosis (HT22 cells [9]; 12 h): cannot inhibit
- RSL3-induced PTGS2 mRNA expression (PTGS2 mRNA): dose-dependently inhibited the upregulation of PTGS2 expression
- fluorescence intensity of FerroOrange (free Fe^2+) (HT22 cells [10]): significantly decreased
- Fe^2+ in lysosomes (FerroOrange colocalized with LysoTracker Green) (HT22 cells [10]; 0.5 μM 9a): diminished
- competition of Biotin-14d binding to NCOA4 (NCOA4): competitively inhibited
- pEC50 (HT22 cells [1]; Mus musculus, HT-22, 24 h): 6.54
- LC3-II level (HT22 cells [11]): no ability to induce an increase in the LC3-II level
- lipid ROS accumulation induced by knockdown of GPX4 (HT-1080 cells [12]): inhibited lipid ROS accumulation
- 4-hydroxynonenal (4-HNE) level in the lesioned hemisphere ([13]; 10 mg/kg i.p.): reduced
- PTGS2 gene expression in the lesioned hemisphere ([13]; 10 mg/kg i.p.): significantly decreased
- malondialdehyde (MDA) level in the lesioned hemisphere ([13]; 10 mg/kg i.p.): reduced
- neurological deficits (Longa test) ([13]; 10 mg/kg i.p., 24 h after MCAO and reperfusion): improved neurological deficits
- percentage of injured neurons in the cortex (Nissl staining) ([13]; 10 mg/kg i.p., lesioned hemisphere): reduced the percentage of injured neurons in the cortex
- infarct volume (TTC staining) [13]: substantially reduced infarct volume

SMILES: Cc1ccc2c(c1)CN(c1cccc(-c3nc4ccc(N5CCN(C)CC5)cc4[nH]3)c1)CC2 [9e]
- pEC50 (HT22 cells [1]; Mus musculus, HT-22, 24 h): 6.11

SMILES: COc1cccc2c1CN(c1cccc(-c3nc4ccc(N5CCN(C)CC5)cc4[nH]3)c1)CC2 [9f]
- pEC50 (HT22 cells [1]; Mus musculus, HT-22, 24 h): 6.48

SMILES: CCOc1ccc2c(c1)CCN(c1cccc(-c3nc4ccc(N5CCN(C)CC5)cc4[nH]3)c1)C2 [14a]
- pEC50 (HT22 cells [1]; Mus musculus, HT-22, 24 h): 6.29

SMILES: CCCOc1ccc2c(c1)CCN(c1cccc(-c3nc4ccc(N5CCN(C)CC5)cc4[nH]3)c1)C2 [14b]
- pEC50 (HT22 cells [1]; Mus musculus, HT-22, 24 h): 6.41

SMILES: CC(C)Oc1ccc2c(c1)CCN(c1cccc(-c3nc4ccc(N5CCN(C)CC5)cc4[nH]3)c1)C2 [14c]
- pEC50 (HT22 cells [1]; Mus musculus, HT-22, 24 h): 6.28

SMILES: C#CCOc1ccc2c(c1)CCN(c1cccc(-c3nc4ccc(N5CCN(C)CC5)cc4[nH]3)c1)C2 [14d]
- pEC50 (HT22 cells [1]; Mus musculus, HT-22, 24 h): 6.06
- pEC50 (HT22 cells [14]): 6.16

SMILES: CC(=O)N(O)CCCCCNC(=O)CCC(=O)N(O)CCCCCNC(=O)CCC(=O)N(O)CCCCCN [DFO, Deferoxamine mesylate, reference compound]
- cell death from cysteine depletion (HT22 cells [7]): significantly reduced the level of cell death
- fluorescence intensity of FerroOrange (free Fe^2+) (HT22 cells [10]): significantly decreased
- pEC50 (HT22 cells [1]; Mus musculus, HT-22, 24 h): 5.24

SMILES: CCOC(=O)c1ccc(NC2CCCCC2)c(N)c1 [Fer-1, Ferrostatin-1, reference compound]
- lipid ROS, oxidized BODIPY-C11 fluorescence intensity (HT22 cells [3]): remarkably decreased
- cell death from cysteine depletion (HT22 cells [7]): significantly reduced the level of cell death
- pEC50 (HT22 cells [1]; 1 μM Erastin, 24 h, CCK-8): 7.09
- infarct volume (TTC staining) [13]: substantially reduced infarct volume
